Experimental data taken from ChEMBL document CHEMBL4184148 (Bioorg Med Chem Lett, 2017).
pIC50: −log10 of the molar value.

Tests used:
Aurora kinase C = biological target: T1, Aurora kinase C (Homo sapiens, UniProt Q9UQB9); test: Inhibition of recombinant full length GST-tagged human Aurora C expressed in baculovirus expression system by Z'LYTE assay
T1 sequence (Q9UQB9 whole entry): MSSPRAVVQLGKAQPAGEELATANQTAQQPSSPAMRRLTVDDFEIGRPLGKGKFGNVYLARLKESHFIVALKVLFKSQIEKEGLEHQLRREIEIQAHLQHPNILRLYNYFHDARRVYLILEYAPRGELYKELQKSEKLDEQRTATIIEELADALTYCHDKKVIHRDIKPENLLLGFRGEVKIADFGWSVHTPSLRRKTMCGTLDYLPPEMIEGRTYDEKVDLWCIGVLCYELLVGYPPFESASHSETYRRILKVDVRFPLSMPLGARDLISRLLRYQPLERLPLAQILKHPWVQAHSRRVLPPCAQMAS
How it was run: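 Biochemical IC50 from a Z'LYTE kinase assay, with ATP at the Km for each kinase. Values are reported with standard error.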

[1] = system: Tyrosine-protein kinase ABL1 (Homo sapiens), P00519 [E255K]; test: Binding affinity to human phosphorylated ABL1 E255K mutant (S229 to K512 residues) expressed in HEK293 cells at 1 uM by Kinomescan method relative to control; format: cell-based
[2] = system: ALK tyrosine kinase receptor (Homo sapiens), Q9UM73 [C1156Y]; test: Binding affinity to wild-type human partial length ALK C1156Y mutant (I1088 to E1409 residues) expressed in HEK293 cells at 1 uM by Kinomescan method relative to control; format: cell-based
[3] = system: ALK tyrosine kinase receptor (Homo sapiens), Q9UM73 [L1196M]; test: Binding affinity to […] human partial length ALK L1196M mutant (I1088 to E1409 residues) expressed in HEK293 cells at 1 uM by Kinomescan method relative to control; format: cell-based
[4] = biological target: Tyrosine-protein kinase Blk (Homo sapiens) (UniProt P51451); test: Binding affinity to wild-type human partial length BLK (G211 to L503 residues) expressed in Escherichia coli BL21 at 1 uM by Kinomescan method relative to control
[5] = biological target: Calcium/calmodulin-dependent protein kinase kinase 1 (Homo sapiens) (UniProt Q8N5S9); test: Binding affinity to wild-type human partial length CAMKK1 (R65 to E414 residues) expressed in Escherichia coli BL21 at 1 uM by Kinomescan method relative to control
[6] = biological target: Cyclin-dependent kinase 11B (Homo sapiens) (UniProt P21127); test: Binding affinity to wild-type human partial length CDC2L1 (P353 to G692 residues) expressed in Escherichia coli BL21 at 1 uM by Kinomescan method relative to control
[7] = biological target: Discoidin domain-containing receptor 2 (Homo sapiens) (UniProt Q16832); test: Binding affinity to wild-type human partial length DDR2 (V555 to E855 residues) expressed in HEK293 cells at 1 uM by Kinomescan method relative to control; format: cell-based
[8] = system: Epidermal growth factor receptor (Homo sapiens), P00533 [UNDEFINED MUTATION]; test: Binding affinity to human partial length EGFR L747-E749del/A750P mutant expressed in Escherichia coli BL21 at 1 uM by Kinomescan method relative to control
[9] = biological target: Epidermal growth factor receptor (Homo sapiens) (UniProt P00533); test: Binding affinity to human partial length EGFR S752-I759del mutant expressed in Escherichia coli BL21 at 1 uM by Kinomescan method relative to control
[10] = system: Receptor-type tyrosine-protein kinase FLT3 (Homo sapiens), P36888 [D835Y]; test: Binding affinity to human partial length FLT3 D835Y mutant (Q580 to Y969 residues) expressed in Escherichia coli BL21 at 1 uM by Kinomescan method relative to control
[11] = system: Receptor-type tyrosine-protein kinase FLT3 (Homo sapiens), P36888 [R834Q]; test: Binding affinity to human partial length FLT3 R834Q mutant (V592 to Y969 residues) expressed in HEK293 cells at 1 uM by Kinomescan method relative to control; format: cell-based
[12] = biological target: Mast/stem cell growth factor receptor Kit (Homo sapiens) (UniProt P10721); test: Binding affinity to wild-type human partial length autoinhibited KIT (Y545 to D952 residues) expressed in HEK293 cells at 1 uM by Kinomescan method relative to control; format: cell-based; design: scale not given: the % may be the effect or the level left
[13] = biological target: Mitogen-activated protein kinase kinase kinase 2 (Homo sapiens) (UniProt Q9Y2U5); test: Binding affinity to wild-type human partial length MAP3K2 (S315 to H619 residues) expressed in HEK293 cells at 1 uM by Kinomescan method relative to control; format: cell-based
[14] = biological target: Serine/threonine-protein kinase N1 (Homo sapiens) (UniProt Q16512); test: Binding affinity to wild-type human partial length PKN1 (E598 to C948 residues) expressed in Escherichia coli BL21 at 1 uM by Kinomescan method relative to control
[15] = biological target: Serine/threonine-protein kinase N2 (Homo sapiens) (UniProt Q16513); test: Binding affinity to wild-type human partial length PKN2 (E634 to C984 residues) expressed in Escherichia coli BL21 at 1 uM by Kinomescan method relative to control
[16] = biological target: Serine/threonine-protein kinase RIO1 (Homo sapiens) (UniProt Q9BRS2); test: Binding affinity to wild-type human full length RIOK1 (M1 to K568 residues) expressed in Escherichia coli BL21 at 1 uM by Kinomescan method relative to control
[17] = biological target: Ribosomal protein S6 kinase alpha-2 (Homo sapiens) (UniProt Q15349); test: Binding affinity to wild-type human partial length C-terminal RSK2 kinase domain 2 (V402 to S715 residues) expressed in HEK293 cells at 1 uM by Kinomescan method relative to control; format: cell-based
[18] = biological target: Ribosomal protein S6 kinase alpha-6 (Homo sapiens) (UniProt Q9UK32); test: Binding affinity to wild-type human partial length C-terminal RSK4 kinase domain 2 (I401 to Y711 residues) expressed in Escherichia coli BL21 at 1 uM by Kinomescan method relative to control
[19] = biological target: Tyrosine-protein kinase receptor Tie-1 (Homo sapiens) (UniProt P35590); test: Binding affinity to wild-type human partial length TIE1 (T819 to A1138 residues) expressed in Escherichia coli BL21 at 1 uM by Kinomescan method relative to control
[20] = biological target: Testis-specific serine/threonine-protein kinase 1 (Homo sapiens) (UniProt Q9BXA7); test: Binding affinity to wild-type human full length TSSK1B (M1 to Q367 residues) expressed in Escherichia coli BL21 at 1 uM by Kinomescan method relative to control
How it was run: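 Kinome-wide competition binding panel run by an outside provider, with each compound tested at a single concentration. Activity is read against the kinase panel.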

[21] = biological target: Serine/threonine-protein kinase WNK2 (Homo sapiens) (UniProt Q9Y3S1); test: Binding affinity to wild-type human partial length WNK2 (V47 to D482 residues) expressed in HEK293 cells at 1 uM by Kinomescan method relative to control; format: cell-based
[22] = biological target: Serine/threonine-protein kinase WNK3 (Homo sapiens) (UniProt Q9BYP7); test: Binding affinity to wild-type human partial length WNK3 (M1 to D434 residues) expressed in HEK293 cells at 1 uM by Kinomescan method relative to control; format: cell-based

Serine/threonine-protein kinase N1 (Homo sapiens), sequence (Q16512 2-942 limits assumed): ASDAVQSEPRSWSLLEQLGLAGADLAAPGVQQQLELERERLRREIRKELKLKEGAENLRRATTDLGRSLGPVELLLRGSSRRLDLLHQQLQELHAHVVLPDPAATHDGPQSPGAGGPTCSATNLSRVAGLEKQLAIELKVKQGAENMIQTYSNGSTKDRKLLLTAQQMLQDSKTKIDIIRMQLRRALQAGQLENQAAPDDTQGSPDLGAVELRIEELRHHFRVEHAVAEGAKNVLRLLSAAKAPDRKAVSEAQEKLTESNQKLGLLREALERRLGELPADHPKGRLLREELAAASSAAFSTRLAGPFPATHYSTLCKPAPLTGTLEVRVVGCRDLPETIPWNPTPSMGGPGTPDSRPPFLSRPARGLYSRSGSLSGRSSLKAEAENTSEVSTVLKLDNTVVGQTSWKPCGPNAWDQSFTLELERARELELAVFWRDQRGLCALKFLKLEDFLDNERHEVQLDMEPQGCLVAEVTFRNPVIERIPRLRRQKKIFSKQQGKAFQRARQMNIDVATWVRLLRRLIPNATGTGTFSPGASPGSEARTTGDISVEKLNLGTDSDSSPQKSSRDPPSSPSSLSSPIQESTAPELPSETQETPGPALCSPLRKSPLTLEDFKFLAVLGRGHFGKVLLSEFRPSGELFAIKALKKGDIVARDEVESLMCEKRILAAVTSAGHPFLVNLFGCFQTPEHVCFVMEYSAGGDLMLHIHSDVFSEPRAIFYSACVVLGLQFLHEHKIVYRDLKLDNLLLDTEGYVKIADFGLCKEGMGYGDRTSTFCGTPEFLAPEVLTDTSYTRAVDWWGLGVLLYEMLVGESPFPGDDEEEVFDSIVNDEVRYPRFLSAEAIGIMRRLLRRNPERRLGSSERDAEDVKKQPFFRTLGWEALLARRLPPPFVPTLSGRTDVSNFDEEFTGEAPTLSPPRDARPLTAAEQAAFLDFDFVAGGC
Mitogen-activated protein kinase kinase kinase 2 (Homo sapiens), sequence (Q9Y2U5 whole entry, the tested form may be a part): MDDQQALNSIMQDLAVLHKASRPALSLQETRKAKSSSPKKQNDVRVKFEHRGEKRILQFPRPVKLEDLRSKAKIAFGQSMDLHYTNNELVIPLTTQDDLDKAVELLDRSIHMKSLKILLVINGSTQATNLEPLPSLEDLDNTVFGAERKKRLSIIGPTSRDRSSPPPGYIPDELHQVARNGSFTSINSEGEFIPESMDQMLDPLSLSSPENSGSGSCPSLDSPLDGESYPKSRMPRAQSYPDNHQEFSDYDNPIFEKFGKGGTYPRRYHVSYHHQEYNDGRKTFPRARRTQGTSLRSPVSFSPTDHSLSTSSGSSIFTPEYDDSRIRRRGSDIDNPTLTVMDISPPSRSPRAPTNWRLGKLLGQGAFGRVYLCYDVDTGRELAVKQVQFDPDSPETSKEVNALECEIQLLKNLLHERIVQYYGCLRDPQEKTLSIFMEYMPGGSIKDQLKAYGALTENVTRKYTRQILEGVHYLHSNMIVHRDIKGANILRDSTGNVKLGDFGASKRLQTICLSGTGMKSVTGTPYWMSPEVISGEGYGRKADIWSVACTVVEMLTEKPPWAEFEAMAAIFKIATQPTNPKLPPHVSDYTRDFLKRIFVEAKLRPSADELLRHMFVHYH
Ribosomal protein S6 kinase alpha-2 (Homo sapiens), sequence (Q15349 whole entry, the tested form may be a part): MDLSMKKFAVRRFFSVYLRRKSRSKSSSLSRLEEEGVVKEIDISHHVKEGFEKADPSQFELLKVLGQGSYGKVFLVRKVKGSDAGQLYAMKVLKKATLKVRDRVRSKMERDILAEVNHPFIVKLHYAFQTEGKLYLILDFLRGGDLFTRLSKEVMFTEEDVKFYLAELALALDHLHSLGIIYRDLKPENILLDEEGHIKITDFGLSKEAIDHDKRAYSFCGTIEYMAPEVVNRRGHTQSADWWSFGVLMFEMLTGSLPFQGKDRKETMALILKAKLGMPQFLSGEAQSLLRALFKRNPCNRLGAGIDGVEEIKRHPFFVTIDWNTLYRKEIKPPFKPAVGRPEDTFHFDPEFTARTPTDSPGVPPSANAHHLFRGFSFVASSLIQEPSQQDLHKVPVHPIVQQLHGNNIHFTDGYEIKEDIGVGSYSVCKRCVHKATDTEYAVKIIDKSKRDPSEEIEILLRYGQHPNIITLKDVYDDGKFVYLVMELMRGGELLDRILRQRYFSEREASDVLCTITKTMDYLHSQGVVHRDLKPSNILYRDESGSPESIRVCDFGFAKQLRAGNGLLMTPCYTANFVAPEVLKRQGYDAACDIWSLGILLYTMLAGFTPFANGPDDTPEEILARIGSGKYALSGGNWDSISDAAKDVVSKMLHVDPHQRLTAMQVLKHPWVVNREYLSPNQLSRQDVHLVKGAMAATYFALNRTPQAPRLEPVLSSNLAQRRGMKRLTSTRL
Serine/threonine-protein kinase WNK2 (Homo sapiens), sequence (Q9Y3S1 whole entry, the tested form may be a part): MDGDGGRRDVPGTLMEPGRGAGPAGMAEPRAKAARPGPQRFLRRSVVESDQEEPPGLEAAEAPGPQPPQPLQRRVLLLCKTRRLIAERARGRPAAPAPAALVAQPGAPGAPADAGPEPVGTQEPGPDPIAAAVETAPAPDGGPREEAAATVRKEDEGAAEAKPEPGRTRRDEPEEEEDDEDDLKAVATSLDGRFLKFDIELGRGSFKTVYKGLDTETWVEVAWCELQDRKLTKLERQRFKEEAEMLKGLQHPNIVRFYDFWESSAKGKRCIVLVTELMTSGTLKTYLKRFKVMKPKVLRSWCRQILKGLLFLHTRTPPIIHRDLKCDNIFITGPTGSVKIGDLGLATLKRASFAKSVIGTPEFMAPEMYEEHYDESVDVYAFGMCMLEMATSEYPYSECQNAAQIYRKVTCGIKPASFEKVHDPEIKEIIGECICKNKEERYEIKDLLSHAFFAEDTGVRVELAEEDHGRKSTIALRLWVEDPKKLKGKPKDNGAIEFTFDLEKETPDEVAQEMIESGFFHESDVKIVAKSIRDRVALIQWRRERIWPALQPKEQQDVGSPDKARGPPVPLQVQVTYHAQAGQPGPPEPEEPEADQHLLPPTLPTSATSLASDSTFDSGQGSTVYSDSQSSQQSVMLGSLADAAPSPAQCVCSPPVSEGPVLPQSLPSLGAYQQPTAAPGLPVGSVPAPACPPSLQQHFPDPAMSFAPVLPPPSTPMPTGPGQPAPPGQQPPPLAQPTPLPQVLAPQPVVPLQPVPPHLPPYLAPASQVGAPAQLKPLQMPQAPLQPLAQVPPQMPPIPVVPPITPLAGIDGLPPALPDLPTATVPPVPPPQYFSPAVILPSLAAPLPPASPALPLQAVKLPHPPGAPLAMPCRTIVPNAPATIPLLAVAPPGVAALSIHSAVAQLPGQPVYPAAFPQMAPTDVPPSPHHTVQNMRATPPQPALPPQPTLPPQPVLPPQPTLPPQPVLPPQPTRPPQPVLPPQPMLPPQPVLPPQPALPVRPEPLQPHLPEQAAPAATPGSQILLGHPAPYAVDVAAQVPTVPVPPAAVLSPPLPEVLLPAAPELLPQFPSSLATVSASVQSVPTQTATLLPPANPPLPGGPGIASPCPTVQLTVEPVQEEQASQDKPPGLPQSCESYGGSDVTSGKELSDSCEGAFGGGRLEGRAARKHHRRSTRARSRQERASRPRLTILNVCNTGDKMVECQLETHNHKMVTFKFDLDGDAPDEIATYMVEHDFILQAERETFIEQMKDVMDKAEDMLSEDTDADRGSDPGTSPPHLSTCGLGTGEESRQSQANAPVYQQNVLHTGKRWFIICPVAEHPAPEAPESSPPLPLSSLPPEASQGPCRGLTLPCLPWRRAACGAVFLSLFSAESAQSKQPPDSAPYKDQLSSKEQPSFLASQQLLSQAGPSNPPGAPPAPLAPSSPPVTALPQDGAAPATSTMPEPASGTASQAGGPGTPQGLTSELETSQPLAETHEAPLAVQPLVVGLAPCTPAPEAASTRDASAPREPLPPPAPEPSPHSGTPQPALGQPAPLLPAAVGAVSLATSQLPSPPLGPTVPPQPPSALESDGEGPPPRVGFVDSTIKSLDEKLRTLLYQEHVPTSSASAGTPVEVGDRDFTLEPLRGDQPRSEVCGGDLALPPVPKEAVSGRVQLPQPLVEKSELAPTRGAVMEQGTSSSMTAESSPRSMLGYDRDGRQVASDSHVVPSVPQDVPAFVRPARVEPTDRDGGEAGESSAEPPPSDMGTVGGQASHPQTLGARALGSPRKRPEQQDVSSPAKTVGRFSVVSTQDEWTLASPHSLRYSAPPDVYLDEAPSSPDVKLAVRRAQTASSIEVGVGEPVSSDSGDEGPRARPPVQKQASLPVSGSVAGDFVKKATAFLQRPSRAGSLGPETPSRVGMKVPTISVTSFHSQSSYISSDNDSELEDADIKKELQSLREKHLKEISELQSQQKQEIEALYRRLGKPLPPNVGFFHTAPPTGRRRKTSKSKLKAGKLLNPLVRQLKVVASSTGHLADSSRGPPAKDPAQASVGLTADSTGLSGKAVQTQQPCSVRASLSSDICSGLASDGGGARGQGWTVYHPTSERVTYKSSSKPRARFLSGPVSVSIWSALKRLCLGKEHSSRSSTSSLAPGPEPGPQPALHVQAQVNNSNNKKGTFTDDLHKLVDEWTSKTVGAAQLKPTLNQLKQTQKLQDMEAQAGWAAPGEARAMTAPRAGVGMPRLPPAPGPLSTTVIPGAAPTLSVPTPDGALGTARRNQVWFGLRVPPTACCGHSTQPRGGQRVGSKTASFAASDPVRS
Calcium/calmodulin-dependent protein kinase kinase 1 (Homo sapiens), sequence (Q8N5S9 whole entry, looked up, the tested form may be a part): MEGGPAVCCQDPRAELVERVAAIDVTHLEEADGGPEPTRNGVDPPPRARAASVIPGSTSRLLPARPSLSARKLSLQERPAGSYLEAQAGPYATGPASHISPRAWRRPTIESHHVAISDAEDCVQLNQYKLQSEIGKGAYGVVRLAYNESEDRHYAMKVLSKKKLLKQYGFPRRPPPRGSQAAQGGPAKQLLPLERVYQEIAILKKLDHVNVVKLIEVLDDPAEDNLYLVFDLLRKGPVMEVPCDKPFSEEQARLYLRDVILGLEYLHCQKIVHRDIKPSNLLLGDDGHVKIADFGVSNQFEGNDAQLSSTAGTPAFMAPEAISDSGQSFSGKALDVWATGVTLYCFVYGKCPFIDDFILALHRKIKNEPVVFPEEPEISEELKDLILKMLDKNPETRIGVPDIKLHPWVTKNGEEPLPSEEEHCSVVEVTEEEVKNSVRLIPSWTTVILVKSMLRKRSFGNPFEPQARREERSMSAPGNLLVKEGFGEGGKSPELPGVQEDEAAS

SMILES: CCC(=O)Nc1ccc(C(=O)Nc2ccc(Nc3ncc4c(n3)N(C)c3ccc(C)cc3C(=O)N4C)cc2)cc1
- pIC50 (Aurora kinase C): 7.28
- Activity [1]: 60%
- Activity [2]: 100%
- Activity [3]: 96%
- Activity [4]: 74%
- Activity [5]: 100%
- Activity [6]: 100%
- Activity [7]: 89%
- Activity [8]: 48%
- Activity [9]: 90%
- Activity [10]: 77%
- Activity [11]: 86%
- Activity [12]: 90%
- Activity [13]: 66%
- Activity [14]: 100%
- Activity [15]: 100%
- Activity [16]: 68%
- Activity [17]: 100%
- Activity [18]: 100%
- Activity [19]: 88%
- Activity [20]: 89%
- Activity [21]: 94%
- Activity [22]: 100%

SMILES: C=CC(=O)Nc1ccc(C(=O)Nc2ccc(Nc3ncc4c(n3)N(C)c3ccc(C)cc3C(=O)N4C)cc2)cc1
- pIC50 (Aurora kinase C): 7.20
- Activity [1]: 77%
- Activity [2]: 94%
- Activity [3]: 94%
- Activity [4]: 96%
- Activity [5]: 100%
- Activity [6]: 97%
- Activity [7]: 96%
- Activity [8]: 76%
- Activity [9]: 96%
- Activity [10]: 83%
- Activity [11]: 98%
- Activity [12]: 96%
- Activity [13]: 85%
- Activity [14]: 82%
- Activity [15]: 75%
- Activity [16]: 84%
- Activity [17]: 100%
- Activity [18]: 100%
- Activity [19]: 96%
- Activity [20]: 100%
- Activity [21]: 86%
- Activity [22]: 100%
